Assay results reported in ChEMBL document CHEMBL1770119, “Synthesis and SAR of 4-(pyrazol-3-yl)-pyridines as novel c-jun N-terminal kinase inhibitors” (Bioorg Med Chem Lett, 2011).

Key:
Type in all cases: ADME, organism-based
[1] = Drug level in plasma of C57Bl6 mouse at 10 mg/kg, ip after 2 hrs; parameters: dose 10 mg/kg, route intraperitoneal; conditions: read-out: Drug uptake
Procedure, shortened: (§1)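 C57Bl6 mice (n = 3) dosed 10 mg/kg intraperitoneally; blood and brain collected 2 h later. Plasma and brain mixed with acetonitrile (1:5 v:v or w:v); brain broken up by probe sonication. Drug measured by LC-MS/MS against standards in plasma or in blank brain matrix.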

[2] = Drug level in brain of C57Bl6 mouse at 10 mg/kg, ip after 2 hrs; parameters: dose 10 mg/kg, route intraperitoneal; conditions: read-out: Drug uptake; procedure, shortened: as §1
[3] = AUC in Sprague-Dawley rat at 2 mg/kg, po; parameters: dose 2 mg/kg, route oral; conditions: plasma
Procedure, shortened: (§2)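 Sprague-Dawley rats (n = 3) given 1 mg/kg IV and 2 mg/kg oral gavage. Blood taken into EDTA tubes at 5, 15, 30 min and 1, 2, 4, 6, 8 h; plasma obtained by centrifugation. Plasma proteins precipitated with acetonitrile; drug measured by LC-MS/MS. Parameters derived by noncompartmental analysis.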

Rattus norvegicus = experiment: Oral bioavailability in Sprague-Dawley rat at 2 mg/kg; conditions: in vivo; procedure, shortened: as §2

concentration at 2 h [1] [µM]	concentration at 2 h [2] [µM]	AUC [3] [µM·h]	F (Rattus norvegicus) [%]	SMILES
6.6	3.5	45	75	Cn1ccc(-c2cc(Nc3ccc(-n4cnc(N5CCOCC5)n4)cc3)ncc2Cl)n1
10.4	5.3	7.1	73	Cc1nc(C)n(-c2ccc(Nc3cc(-c4ccn(C)n4)c(Cl)cn3)cc2)n1
9	10.3	10	69	Cc1ccc(-c2ncn(-c3ccc(Nc4cc(-c5ccn(C)n5)c(F)cn4)cc3)n2)cn1

The next lines start with the compound.

SMILES	concentration at 2 h [1] [µM]	concentration at 2 h [2] [µM]	AUC [3] [µM·h]	F (Rattus norvegicus) [%]
Cc1nc(C)n(-c2ccc(Nc3cc(-c4nn(C)cc4-c4ccc(F)cc4)ccn3)cc2)n1	9	1.4	6	51
Cn1ccc(-c2cc(Nc3ccc(-n4cnc(-c5ccccn5)n4)cc3)ncc2F)n1	3.3	0.74	14.9	73
